Data published in ChEMBL document CHEMBL1221379, “Identification and hit-to-lead optimization of a novel class of CB1 antagonists” (Bioorg Med Chem Lett, 2010).
≈ marks a conversion by molar mass, not a printed value.

Columns and labels:
[1] = target: Cannabinoid receptor 1 (Homo sapiens, UniProt P21554); experiment: Antagonist activity at human cannabinoid CB1 receptor expressed in CHO cells by luciferase reporter gene assay
[2] = Metabolic stability in human liver microsome assessed as compound remaining after 0.5 hrs; type: ADME; conditions: liver microsomes, read-out: Stability
Summary of the method: (§1)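 Human or mouse liver microsomes (300 nM cytochrome P450) in phosphate buffer pH 7.4 with 1 µM test compound and 1 mM NADPH. Incubated 30 min at 37 °C, stopped with acetonitrile, centrifuged, and analysed by LC/MS. Result given as % compound remaining at 0.5 h.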

[3] = Metabolic stability in mouse liver microsome assessed as compound remaining after 0.5 hrs; type: ADME; conditions: liver microsomes, read-out: Stability
Summary of the method: as §1

[4] = Aqueous solubility of the compound; type: physicochemical; conditions: buffer
Summary of the method: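 Shake-flask method. 10 mM DMSO stock added to 0.05 M phosphate buffered saline pH 7.4, 2% DMSO final. Vortexed at 1500 rpm for 24 h at 21 °C, then vacuum-filtered. Filtrate assayed by HPLC with UV at 230 nm against a calibration from a 50 µM DMSO solution. Duplicate determinations, averaged.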

[5] = AUC (0 to 7.5 hrs) in Wistar rat at 5 mg/kg, po; type: ADME, organism-based; parameters: time < 7.5 hr, dose 5 mg/kg, route oral; conditions: plasma
Summary of the method: (§2)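 Male Wistar rats dosed 5 mpk po in 0.5% gelatin in 5% mannitol (aq), or 1 mpk iv in 20% N,N-dimethylacetamide in saline. AUC po taken over 0–7.5 h; clearance and half-life from iv dosing; oral bioavailability and Vss from po/iv pharmacokinetic parameters.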

[6] = Oral bioavailability in Wistar rat at 5 mg/kg; type: ADME, organism-based; conditions: in vivo
Summary of the method: as §2

[7] = system: Mus musculus; experiment: Inhibition of WIN-55212-2-induced hypothermia in mouse assessed as change in rectal temperature at 100 umol/kg sc administered 15 mins before WIN-55212-2 challenge measured after 60 mins; parameters: scale not given: the % may be the effect or the level left
[8] = Volume of distribution at steady state in Wistar rat at 5 mg/kg, po and 1 mg/kg, iv; type: ADME, organism-based; conditions: in vivo, read-out: Vdss
Summary of the method: as §2

[9] = system: Mus musculus; experiment: Inhibition of WIN-55212-2-induced hypothermia in sc dosed mouse assessed as change in rectal temperature administered 15 mins before WIN-55212-2 challenge measured after 60 mins; conditions: 1 h
[10] = system: Mus musculus; experiment: Inhibition of WIN-55212-2-induced hypothermia in mouse assessed as change in rectal temperature at 30 umol/kg sc administered 15 mins before WIN-55212-2 challenge measured after 60 mins; parameters: scale not given: the % may be the effect or the level left
[11] = Half life in Wistar rat at 1 mg/kg, iv; type: ADME, organism-based; parameters: dose 1 mg/kg, route intravenous; conditions: in vivo
Summary of the method: as §2

[12] = Clearance in Wistar rat at 1 mg/kg, iv; type: ADME, organism-based; parameters: dose 1 mg/kg, route intravenous; conditions: in vivo
Summary of the method: as §2

[13] = system: Mus musculus; experiment: Inhibition of WIN-55212-2-induced hypothermia in mouse assessed as change in rectal temperature at 0.01 umol/kg sc administered 15 mins before WIN-55212-2 challenge measured after 60 mins; parameters: scale not given: the % may be the effect or the level left
[14] = system: Mus musculus; experiment: Inhibition of WIN-55212-2-induced hypothermia in mouse assessed as change in rectal temperature at 0.1 umol/kg sc administered 15 mins before WIN-55212-2 challenge measured after 60 mins; parameters: scale not given: the % may be the effect or the level left
[15] = system: Mus musculus; experiment: Inhibition of WIN-55212-2-induced hypothermia in mouse assessed as change in rectal temperature at 10 umol/kg sc administered 15 mins before WIN-55212-2 challenge measured after 60 mins; parameters: scale not given: the % may be the effect or the level left
[16] = system: Mus musculus; experiment: Inhibition of WIN-55212-2-induced hypothermia in mouse assessed as change in rectal temperature at 1 umol/kg sc administered 15 mins before WIN-55212-2 challenge measured after 60 mins; parameters: scale not given: the % may be the effect or the level left
[17] = system: Mus musculus; experiment: Inhibition of WIN-55212-2-induced hypothermia in mouse assessed as change in rectal temperature at 3 umol/kg sc administered 15 mins before WIN-55212-2 challenge measured after 60 mins; parameters: scale not given: the % may be the effect or the level left
[18] = system: Mus musculus; experiment: Inhibition of WIN-55212-2-induced hypothermia in mouse assessed as change in rectal temperature at 0.3 umol/kg sc administered 15 mins before WIN-55212-2 challenge measured after 60 mins; parameters: scale not given: the % may be the effect or the level left

Chain of Cannabinoid receptor 1 (P21554 whole entry): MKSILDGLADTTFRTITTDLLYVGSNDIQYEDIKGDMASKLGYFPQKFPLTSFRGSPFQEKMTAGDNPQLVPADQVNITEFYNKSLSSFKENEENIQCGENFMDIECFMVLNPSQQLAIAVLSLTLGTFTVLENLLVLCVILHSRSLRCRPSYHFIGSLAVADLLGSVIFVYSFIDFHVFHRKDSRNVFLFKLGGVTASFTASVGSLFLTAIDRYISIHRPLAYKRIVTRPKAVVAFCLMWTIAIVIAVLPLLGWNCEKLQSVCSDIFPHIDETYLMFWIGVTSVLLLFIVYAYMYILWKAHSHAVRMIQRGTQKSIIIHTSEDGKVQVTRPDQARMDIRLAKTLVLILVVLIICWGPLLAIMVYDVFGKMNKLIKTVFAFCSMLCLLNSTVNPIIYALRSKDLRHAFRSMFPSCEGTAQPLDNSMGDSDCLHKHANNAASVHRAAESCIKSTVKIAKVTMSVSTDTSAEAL

| SMILES | IC50 [1] | remaining at 0.5 h [2] | remaining at 0.5 h [3] | solubility [4] | also measured |
| --- | --- | --- | --- | --- | --- |
| COc1ccccc1-c1cccc(Cn2cnc3ccc(C(=O)NCc4cccc(F)c4)cc32)c1 | 104 nM | 2% | 0% |  |  |
| CC(C)(C)C(=O)Nc1ccc2ncn(Cc3cccc(-c4cccc5c4OCO5)c3)c2c1 | 64 nM | 35% | 2% |  |  |
| COc1cc(F)ccc1-c1cccc(Cn2cnc3ccc(NC(=O)C(C)(C)C)cc32)c1 | 269 nM |  |  |  |  |
| CC(C)(C)C(=O)Nc1ccc2ncn(Cc3cccc(-c4cccc5c4OCO5)n3)c2c1 | 21 nM | 28% | 17% |  |  |
| COc1cc(F)ccc1-c1cccc(Cn2cnc3ccc(NC(=O)C(C)(C)C)cc32)n1 | 73 nM | 14% | 1% |  |  |
| CC(C)(C)C(=O)Nc1ccc2ccn(Cc3cccc(-c4cccc5c4OCO5)c3)c2c1 | 51 nM | 72% | 65% | < 1 µg/mL |  |
| COc1cc(F)ccc1-c1cccc(Cn2ccc3ccc(NC(=O)C(C)(C)C)cc32)c1 | 58 nM | 51% | 58% | < 1 µg/mL |  |
| Cn1cc(Cc2cccc(-c3cccc4c3OCO4)c2)c2cc(NC(=O)C(C)(C)C)ccc21 | 37 nM | 52% | 29% | < 1 µg/mL |  |
| COc1cc(F)ccc1-c1cccc(Cc2cn(C)c3ccc(NC(=O)C(C)(C)C)cc23)c1 | 45 nM | 70% | 72% | < 1 µg/mL |  |
| CC(C)(CO)C(=O)Nc1ccc2ccn(Cc3cccc(-c4cccc5c4OCO5)n3)c2c1 | 7 nM | 62% | 52% | 3.2 µg/mL (≈ 7.22 µM) |  |
| COc1cc(F)ccc1-c1cccc(Cn2ccc3ccc(NC(=O)C(C)(C)CO)cc32)n1 | 45 nM | 45% | 54% | 11.7 µg/mL (≈ 26.1 µM) |  |
| CC(C)(O)CC(=O)Nc1ccc2ccn(Cc3cccc(-c4cccc5c4OCO5)n3)c2c1 | 3 nM | 51% | 53% | < 1 µg/mL |  |
| COc1cc(F)ccc1-c1cccc(Cn2ccc3ccc(NC(=O)CC(C)(C)O)cc32)n1 | 23 nM | 35% | 44% | 17.9 µg/mL (≈ 40 µM) |  |
| Cn1cc(Cc2cccc(-c3cccc4c3OCO4)n2)c2cc(NC(=O)C(C)(C)CO)ccc21 | 7 nM | 56% | 16% | < 1 µg/mL |  |
| COc1cc(F)ccc1-c1cccc(Cc2cn(C)c3ccc(NC(=O)C(C)(C)CO)cc23)n1 | 27 nM | 47% | 5% | 2 µg/mL (≈ 4.33 µM) |  |
| Cn1cc(Cc2cccc(-c3cccc4c3OCO4)n2)c2cc(NC(=O)CC(C)(C)O)ccc21 | 5 nM | 56% | 36% | 14.9 µg/mL (≈ 32.6 µM) | AUC(0-t) at 7.5 h [5]: 1290 ng·h/mL; bioavailability [6]: 37%; Activity [7]: 92.5%; Vd [8]: 1.2 L/kg; ED50 [9]: 30 µmol/kg; Activity [10]: 46.8%; half-life [11]: 1 h; clearance [12]: 19 mL/min/kg |
| COc1cc(F)ccc1-c1cccc(Cc2cn(C)c3ccc(NC(=O)CC(C)(C)O)cc23)n1 | 19 nM | 41% | 14% | 10.6 µg/mL (≈ 23 µM) |  |
| Cc1c(C(=O)NN2CCCCC2)nn(-c2ccc(Cl)cc2Cl)c1-c1ccc(Cl)cc1 [RIMONABANT] |  |  |  |  | Activity [13]: -0.2%; Activity [14]: 13.8%; ED50 [9]: 0.8 µmol/kg; Activity [10]: 100.4%; Activity [15]: 113.4%; Activity [16]: 60.2%; Activity [17]: 116.7%; Activity [18]: 14.7% |
